These results are taken from ChEMBL document CHEMBL1759851, “Facile synthesis and stereochemical investigation of Mannich base derivatives: evaluation of antioxidant property and antituberculostic potency” (2011).

In general, inhibition refers to the relative decrease from the control value, in per cent.

Format in all cases: functional
In assay [1] the test system is Radical scavenging activity. In words: Antioxidant activity assessed as DPPH radical scavenging activity at 100 ug/mL after 30 mins. In a few lines:
(§1)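 Oxime ethers tested by DPPH radical scavenging (Blois method, slightly modified). Sample and DPPH solution mixed gently and left at room temperature for 30 min. Optical density read at 530 nm on a microplate reader. Scavenging reported as % inhibition at each test concentration.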

Assay [2] relates to Mycobacterium tuberculosis. In words: Antituberculosis activity against Mycobacterium tuberculosis H37Rv. In a few lines:
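Zone-of-inhibition assay against M. tuberculosis H37Rv. Zone diameters were scored on an activity index: 0–5 mm, 6–10 mm (+), 11–15 mm (++), 16–20 mm (+++), and a top band (++++) for larger zones.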

For assay [3], the system named is Radical scavenging activity. In words: Antioxidant activity assessed as DPPH radical scavenging activity at 200 ug/mL after 30 mins. The method in brief:
as §1
On the technique in general: Loss of DPPH colour is used to gauge radical scavenging.

For assay [4], the system named is Radical scavenging activity. Put plainly: Antioxidant activity assessed as DPPH radical scavenging activity at 400 ug/mL after 30 mins. In a few lines:
as §1

Assay [5] relates to Radical scavenging activity. Put plainly: Antioxidant activity assessed as DPPH radical scavenging activity at 10 ug/mL after 30 mins. The method in brief:
as §1

In assay [6] the test system is Radical scavenging activity. Put plainly: Antioxidant activity assessed as DPPH radical scavenging activity at 800 ug/mL after 30 mins. In a few lines: as §1

Molecules are shown by their SMILES. Where only a bound is given, the exact number is not on record here.

`CCCCOc1ccc([C@H]2N[C@@H](c3ccc(OCCCC)cc3)[C@H]3CCC[C@@H]2/C3=N\OC)cc1`: the inhibition turned out to be 27.8% in assay [1] and 43.9% in assay [3]. Besides, the “inhibition zone (IZ)” value in assay [2] is 6 mm.

For `CO/N=C1\[C@H]2CCC[C@@H]1[C@H](c1ccccc1Cl)N[C@@H]2c1ccccc1Cl`, in assay [1], the inhibition amounted to 6.47%. Moreover, the “inhibition zone (IZ)” value in assay [2] is reported as 6 mm.

For the molecule `CO/N=C1\[C@H]2CCC[C@@H]1[C@H](c1ccccc1C)N(C)[C@@H]2c1ccccc1C`, the inhibition in assay [1] was determined as 15.3%. In addition, in assay [2], the “inhibition zone (IZ)” value is on record as 6 mm.

In the case of `CO/N=C1\[C@H]2CCC[C@@H]1[C@H](c1ccccc1F)N[C@@H]2c1ccccc1F`, the inhibition in assay [1] was 2.33%. Further, the “inhibition zone (IZ)” value in assay [2] is 11 mm.

As to `CO/N=C1\[C@H]2CCC[C@@H]1[C@H](c1ccc(F)cc1)N(C)[C@@H]2c1ccc(F)cc1`, in assay [1], the inhibition was determined as 2.4%. Besides, in assay [2], the “inhibition zone (IZ)” value is reported as “<=21 mm”.

Take `CO/N=C1\[C@H]2CCC[C@@H]1[C@H](c1cccc(OC)c1)N(C)[C@@H]2c1cccc(OC)c1`: the inhibition in assay [1] came out at 10.7%; in assay [4], 26.8%; in assay [3], 13.8%.

Consider `CO/N=C1\[C@H]2CCC[C@@H]1[C@H](c1ccc(Br)cc1)N[C@@H]2c1ccc(Br)cc1`, for which the inhibition in assay [1] came out at 5.72%. Besides, in assay [2], the “inhibition zone (IZ)” value is 0 mm.

Consider `CO/N=C1\[C@H]2CCC[C@@H]1[C@H](c1ccc(C)cc1)N[C@@H]2c1ccc(C)cc1`, for which, in assay [1], the inhibition was 14.5%. Besides, the “inhibition zone (IZ)” value in assay [2] worked out at 0 mm.

Consider `CO/N=C1\[C@H]2CCC[C@@H]1[C@H](c1ccccc1OC)N[C@@H]2c1ccccc1OC`, for which the inhibition in assay [1] stood at 16%; in assay [3], 20.7%. Moreover, in assay [2], the “inhibition zone (IZ)” value turned out to be 6 mm.

`O=C1O[C@H]([C@@H](O)CO)C(O)=C1O`: in assay [5], the inhibition stood at 98.5%.

In the case of `CO/N=C1\[C@H]2CCC[C@@H]1[C@H](c1ccc(SC)cc1)N[C@@H]2c1ccc(SC)cc1`, the inhibition in assay [1] came to 17.6%; in assay [3], 22.5%. In addition, the “inhibition zone (IZ)” value in assay [2] worked out at 11 mm.

On to `NNC(=O)c1ccncc1` [ISONIAZID], for which, in assay [2], the “inhibition zone (IZ)” value is on record as “<=21 mm”.

Turning to `CCOc1ccccc1[C@H]1N[C@@H](c2ccccc2OCC)[C@H]2CCC[C@@H]1/C2=N\OC`, the inhibition in assay [1] is 10.2%. In addition, the “inhibition zone (IZ)” value in assay [2] was determined as 6 mm.

Regarding `CO/N=C1\[C@H]2CCC[C@@H]1[C@H](c1cccc(Br)c1)N[C@@H]2c1cccc(Br)c1`, in assay [1], the inhibition was determined as 4.35%.

As to `CO/N=C1\[C@H]2CCC[C@@H]1[C@H](c1cccc(Cl)c1)N[C@@H]2c1cccc(Cl)c1`, in assay [1], the inhibition turned out to be 4.77%. In addition, the “inhibition zone (IZ)” value in assay [2] is recorded as 0 mm.

Turning to `CCCOc1ccc([C@H]2N[C@@H](c3ccc(OCCC)cc3)[C@H]3CCC[C@@H]2/C3=N\OC)cc1`, the values for the inhibition in assay [1] and in assay [3] were 23.9% and 38.5%, respectively. Moreover, the “inhibition zone (IZ)” value in assay [2] was determined as 6 mm.

Regarding `CO/N=C1\[C@H]2CCC[C@@H]1[C@H](c1cccc(F)c1)N[C@@H]2c1cccc(F)c1`, the inhibition in assay [1] came out at 0.97%. Besides, in assay [2], the “inhibition zone (IZ)” value turned out to be 6 mm.

In the case of `CCc1ccc([C@H]2N[C@@H](c3ccc(CC)cc3)[C@H]3CCC[C@@H]2/C3=N\OC)cc1`, the inhibition in assay [1] was 11.9%. The “inhibition zone (IZ)” value in assay [2] was found to be 0 mm.

Turning to `CO/N=C1\[C@H]2CCC[C@@H]1[C@H](c1ccc(Br)cc1)N(C)[C@@H]2c1ccc(Br)cc1`, the inhibition in assay [1] is 12.1%. Moreover, the “inhibition zone (IZ)” value in assay [2] is 0 mm.

Consider `CO/N=C1\[C@H]2CCC[C@@H]1[C@H](c1ccccc1OC)N(C)[C@@H]2c1ccccc1OC`, for which the inhibition in assay [1] is 15.4%; in assay [4], 40.2%; in assay [3], 24.9%.

For the molecule `CO/N=C1\[C@H]2CCC[C@@H]1[C@H](c1ccc(C(C)C)cc1)N[C@@H]2c1ccc(C(C)C)cc1`, the inhibition in assay [1] was found to be 15.3%. In addition, in assay [2], the “inhibition zone (IZ)” value worked out at 6 mm.

Regarding `CO/N=C1\[C@H]2CCC[C@@H]1[C@H](c1cccc(OC)c1)N[C@@H]2c1cccc(OC)c1`, the inhibition in assay [1] came out at 13.5%.

Take `CO/N=C1\[C@H]2CCC[C@@H]1[C@H](c1ccc(OC)cc1)N[C@@H]2c1ccc(OC)cc1`: the inhibition in assay [1] came out at 13.9%. For the same molecule, the “inhibition zone (IZ)” value in assay [2] is on record as 6 mm.

For `CO/N=C1\[C@H]2CCC[C@@H]1[C@H](c1ccc(Cl)cc1)N(C)[C@@H]2c1ccc(Cl)cc1`, the inhibition in assay [1] is 11.9%. In addition, in assay [2], the “inhibition zone (IZ)” value came to 11 mm.

For the molecule `CO/N=C1\[C@H]2CCC[C@@H]1[C@H](c1ccccc1Br)N[C@@H]2c1ccccc1Br`, the inhibition in assay [1] amounted to 5.28%.

For the molecule `CO/N=C1\[C@H]2CCC[C@@H]1[C@H](c1ccccc1)N[C@@H]2c1ccccc1`, the inhibition in assay [1] stood at 10.5%; in assay [4], 24.4%; in assay [3], 18.7%. Moreover, in assay [2], the “inhibition zone (IZ)” value is reported as 0 mm.

Turning to `CO/N=C1\[C@H]2CCC[C@@H]1[C@H](c1ccc(OC(C)=O)c(OC)c1)N[C@@H]2c1ccc(OC(C)=O)c(OC)c1`, the inhibition in assay [1] was determined as 32.4%; in assay [4], 78.3%; in assay [6] it was 88.8%; in assay [3], 52.9%.

For the molecule `C=CCOc1ccc([C@H]2N[C@@H](c3ccc(OCC=C)cc3)[C@H]3CCC[C@@H]2/C3=N\OC)cc1`, the results for the inhibition in assay [1], in assay [4] and in assay [3] were 21.7%, 31.8% and 25.8%, respectively. In assay [2], the “inhibition zone (IZ)” value was “<=21 mm”.

For `CO/N=C1\[C@H]2CCC[C@@H]1[C@H](c1ccccc1Cl)N(C)[C@@H]2c1ccccc1Cl`, the inhibition in assay [1] was 11.4%. Moreover, the “inhibition zone (IZ)” value in assay [2] is recorded as 11 mm.

For the molecule `CO/N=C1\[C@H]2CCC[C@@H]1[C@H](c1ccccc1)N(C)[C@@H]2c1ccccc1`, the values for the inhibition in assay [1] and in assay [3] were 10.7% and 13.8%, respectively.

Turning to `CCOc1ccc([C@H]2N[C@@H](c3ccc(OCC)cc3)[C@H]3CCC[C@@H]2/C3=N\OC)cc1`, the inhibition is 23.2% in assay [1] and 30.8% in assay [3]. In addition, in assay [2], the “inhibition zone (IZ)” value was found to be 6 mm.

Turning to `CO/N=C1\[C@H]2CCC[C@@H]1[C@H](c1ccc(OC)cc1)N(C)[C@@H]2c1ccc(OC)cc1`, the inhibition in assay [1] amounted to 20.9%; in assay [4], 58.8%; in assay [3], 41.9%. Also, the “inhibition zone (IZ)” value in assay [2] is listed as 6 mm.

As for `CO/N=C1\[C@H]2CCC[C@@H]1[C@H](c1ccc(C)cc1)N(C)[C@@H]2c1ccc(C)cc1`, the inhibition in assay [1] worked out at 19.8%; in assay [3], 22%. The “inhibition zone (IZ)” value in assay [2] is reported as 6 mm.

For `CO/N=C1\[C@H]2CCC[C@@H]1[C@H](c1ccccc1C)N[C@@H]2c1ccccc1C`, the inhibition in assay [1] came to 9.5%. In addition, the “inhibition zone (IZ)” value in assay [2] was 0 mm.

For `CO/N=C1\[C@H]2CCC[C@@H]1[C@H](c1ccc(F)cc1)N[C@@H]2c1ccc(F)cc1`, the inhibition in assay [1] came out at 3.6%. The “inhibition zone (IZ)” value in assay [2] is on record as 16 mm.

With `CO/N=C1\[C@H]2CCC[C@@H]1[C@H](c1ccc(OCc3ccccc3)cc1)N[C@@H]2c1ccc(OCc2ccccc2)cc1`, the values for the inhibition in assay [1] and in assay [3] were 27.9% and 47.8%, respectively. Moreover, in assay [2], the “inhibition zone (IZ)” value is listed as “<=21 mm”.

For `CO/N=C1\[C@H]2CCC[C@@H]1[C@H](c1ccc(Cl)cc1)N[C@@H]2c1ccc(Cl)cc1`, the inhibition in assay [1] is 6.58%. Moreover, in assay [2], the “inhibition zone (IZ)” value was 11 mm.
